Here are results for 17 molecules from ChEMBL document CHEMBL1155465, “"Viologen" dendrimers as antiviral agents: the effect of charge number and distance” (J Med Chem, 2010).

Where only a bound is given, the exact number is not on record here.

Data set [1] is described as follows: Cytotoxicity against human MT4 cells after 5 days by MTT assay. Format: cell-based. The method in brief:
(§1)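 MT-4 cells in RPMI 1640 with 10% heat-inactivated FCS, 2 mM L-glutamine, 0.1% bicarbonate and gentamicin, seeded at 6 × 10⁵ cells/mL final with virus or mock infection. Viability read by MTT after 5 days at 540 and 690 nm, using the median OD of three wells. CC50 is 50% loss of mock-infected OD540. EC50 is 50% inhibition of virus-induced CPE. SI = CC50/EC50. Mean ± SD of ≥2 experiments.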
On the technique in general: Tetrazolium dyes change colour on reduction, which living cells bring about.

Data set [2] can be described thus: Selectivity index, ratio of CC50 for human MT4 cells to EC50 for HIV1 3B. Format: toxicity, cell-based. Conditions: read-out: Ratio CC50/EC50. In short, it runs like this: as §1
Data set [3] concerns Human immunodeficiency virus 2. Put plainly: Antiviral activity against HIV2 ROD infected in human MT4 cells after 5 days by MTT assay. The data set is classed as functional, organism-based. Conditions: Human immunodeficiency virus 2, ISOLATE ROD, MT4, 120 h. The method in brief:
as §1

Data set [4] concerns Human immunodeficiency virus 1. Description: Antiviral activity against HIV1 3B infected in human MT4 cells after 5 days by MTT assay. Format: functional, organism-based. Conditions: Human immunodeficiency virus 1, 3B, MT4, 120 h. In short, it runs like this:
as §1

One may read the CC50 as the concentration giving 50% cytotoxicity. Read a high CC50 as lower toxicity to the cells. What is called EC50 is the concentration giving half of the maximal effect. High values mean a less potent agent, low ones a more potent agent.

In turn, `C[n+]1ccc(-c2cc[n+](C)cc2)cc1` yielded a CC50 at 120 h in data set [1] of 25.2 µM. Further, the selectivity ratio in data set [2] was below 1. Further, the EC50 in data set [3] and in data set [4] was above 25.2 µM each time.

On to `BrCC[n+]1ccc(-c2ccncc2)cc1`, for which it took 79.2 µM to reach half-maximal cytotoxicity in data set [1] (CC50 at 120 h). The selectivity ratio in data set [2] is below 1. The EC50 in data set [3] and in data set [4] was above 79.2 µM throughout.

For `NCCC[n+]1ccc(-c2ccncc2)cc1`, the CC50 at 120 h in data set [1] was above 346 µM. In addition, the selectivity ratio in data set [2] was below 1. In addition, the EC50 in data set [3] and in data set [4] was above 346 µM in each case.

`CCC[n+]1ccc(-c2ccncc2)cc1` yielded a CC50 at 120 h in data set [1] above 363 µM. Moreover, in data set [2], the selectivity ratio was below 1. Moreover, the EC50 in data set [3] and in data set [4] was above 363 µM in each case.

The molecule `CC[n+]1ccc(-c2ccncc2)cc1` had a CC50 at 120 h in data set [1] of 281 µM. Further, in data set [2], the selectivity ratio is below 1. The EC50 in data set [3] and in data set [4] was above 282 µM in each case.

The molecule `C=C[n+]1ccc(-c2cc[n+](C)cc2)cc1` returned a CC50 at 120 h in data set [1] of 26.1 µM. In addition, in data set [2], the selectivity ratio is below 1. Besides, the EC50 in data set [3] and in data set [4] was above 26.1 µM each time.

Take `C=C[n+]1ccc(-c2ccncc2)cc1`: in data set [1], it took 15.9 µM to reach half-maximal cytotoxicity (CC50 at 120 h). The selectivity ratio in data set [2] was below 1. The EC50 in data set [3] and in data set [4] was above 15.9 µM in each case.

In the case of `CC[n+]1ccc(-c2cc[n+](Cc3cc(CO)cc(C[n+]4ccc(-c5cc[n+](CC)cc5)cc4)c3)cc2)cc1`, half-maximal cytotoxicity in data set [1] (CC50 at 120 h) was put at 10.6 µM. Moreover, the selectivity ratio in data set [2] was below 1. Moreover, the EC50 in data set [3] and in data set [4] was above 10.6 µM throughout.

In data set [1], `CC[n+]1ccc(-c2cc[n+](Cc3ccc(CBr)cc3)cc2)cc1` yielded a CC50 at 120 h of 0.9 µM. The selectivity ratio in data set [2] is below 1. Further, the EC50 in data set [3] and in data set [4] was above 0.9 µM each time.

In the case of `BrCc1cc(CBr)cc(-[n+]2ccc(-c3cc[n+](-c4cc(CBr)cc(CBr)c4)cc3)cc2)c1`, the CC50 at 120 h in data set [1] was above 148 µM. In data set [2], the selectivity ratio is below 1. Moreover, the concentration for a half-maximal effect (EC50) in data set [3] and in data set [4] was above 148 µM throughout.

With `CC[n+]1ccc(-c2cc[n+](Cc3cc(C[n+]4ccc(-c5cc[n+](CC)cc5)cc4)cc(C[n+]4ccc(-c5cc[n+](CC)cc5)cc4)c3)cc2)cc1`, the CC50 at 120 h in data set [1] was above 81.1 µM. Further, in data set [2], the selectivity ratio is below 1. The EC50 in data set [3] and in data set [4] was above 81.1 µM in each case.

In data set [1], `C=C[n+]1ccc(-c2cc[n+](CCc3ccc([N+](=O)[O-])cc3)cc2)cc1` gave a CC50 at 120 h of 0.4 µM. Besides, the selectivity ratio in data set [2] was below 1. Also, the EC50 in data set [3] and in data set [4] was above 0.4 µM throughout.

In turn, `NCCC[n+]1ccc(-c2cc[n+](CCCN)cc2)cc1` registered a CC50 at 120 h in data set [1] of 3.3 µM. Moreover, the selectivity ratio in data set [2] is below 1. Also, the EC50 in data set [3] and in data set [4] was above 3.3 µM throughout.

The molecule `NCCC[n+]1ccc(-c2cc[n+](Cc3ccccc3)cc2)cc1` registered a cytotoxic concentration (CC50) at 120 h in data set [1] of 0.9 µM. The selectivity ratio in data set [2] is below 1. The EC50 in data set [3] and in data set [4] was above 0.9 µM each time.

As to `C=C[n+]1ccc(-c2cc[n+](Cc3ccccc3)cc2)cc1`, the CC50 at 120 h in data set [1] was determined as 2.7 µM. For the same molecule, in data set [2], the selectivity ratio is below 1. Further, the EC50 in data set [3] and in data set [4] was above 2.7 µM in each case.

In data set [1], `C=C[n+]1ccc(-c2cc[n+](Cc3cc(C[n+]4ccc(-c5cc[n+](C=C)cc5)cc4)cc(C[n+]4ccc(-c5cc[n+](C=C)cc5)cc4)c3)cc2)cc1` yielded a CC50 at 120 h of 33.4 µM. For the same molecule, the selectivity ratio in data set [2] is below 1. For the same molecule, the EC50 in data set [3] and in data set [4] was above 33.4 µM throughout.

In data set [1], `OCc1cc(CO)cc(-[n+]2ccc(-c3cc[n+](-c4cc(CO)cc(CO)c4)cc3)cc2)c1` came in with a CC50 at 120 h of 2.7 µM. Besides, in data set [2], the selectivity ratio is below 1. Also, the 50% effective concentration (EC50) in data set [3] and in data set [4] was above 2.7 µM each time.
